Paper PMC3793015 (Journal of agricultural and food chemistry, 2013)
Values belong to the compound of their own block, whether it stands above or below them.

How the values were obtained:
HepG2 cells = assay: Cellular uptake and metabolism of α-MG; format: in vitro ADME, human; details: 24 h after addition of α-MG, control cultures; nd: not detected
Procedure, shortened: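 HepG2 monolayers, 2 days post-confluence, received 9.0 μM compound as a DMSO stock added to 10% FBS medium for 24 h. Activated cultures had 10 ng/mL TNF-α for 4 h and a PBS wash first. Medium and cells were collected separately, extracted and analysed by RP-HPLC for free and glucuronidated/sulfated xanthones. Quantification used retention time, UV spectrum and five-point standard curves, as % of initial amount; mean ± SD, n ≥ 5.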

Caco-2 cells = assay: Cellular uptake, metabolism and transport of α-MG on Transwell inserts; format: in vitro ADME, human; details: 24 h after addition of α-MG, control cultures; nd: not detected
Procedure, shortened: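 Caco-2 cells were differentiated 21–25 days post-confluence on Transwell inserts. Compound (12 μM) in Tween 40 micelles was added apically for 24 h. Activated cultures had 5 ng/mL IL-1β for 4 h, then a PBS wash. Apical medium, basolateral medium and cell monolayer were collected separately and analysed by RP-HPLC for free and conjugated xanthones. Amounts are % of initial compound; mean ± SD, n ≥ 5.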

[1] = test system: LPS-induced production of NO in RAW 264.7 cells; assay: LPS-induced production of NO; format: cell-based, murine; details: Mus musculus, RAW264.7, read-out: inhibition of LPS-induced production of NO
Procedure, shortened: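 RAW 264.7 cells, 2 days post-confluence, were pretreated 2 h with compound (DMSO stock into 10% FBS medium). They were then stimulated 16 h with 5 ng/mL E. coli O111:B4 LPS. NO production was estimated as medium nitrite by the Griess reaction.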

THP-1 cells = assay: Cellular uptake and metabolism of α-MG; format: in vitro ADME, human; details: 24 h after addition of α-MG, control cultures; nd: not detected
Procedure, shortened: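 THP-1 monocytes were differentiated with 100 nM PMA for 48 h, then exposed 24 h to 5.2 μM compound (DMSO stock into 10% FBS medium). Activated cultures were pre-exposed to 5 ng/mL LPS for 4 h and washed with PBS. Spent medium and cells were collected separately, extracted and analysed by RP-HPLC for free and glucuronidated/sulfated xanthones. Amounts are % of initial compound; mean ± SD, n ≥ 5.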

intracellular xanthone, HepG2 (HepG2 cells): 44 ± 5 pmol/dish
intracellular xanthone, Caco-2 (Caco-2 cells): 100 ± 17 pmol/dish
Structure (SMILES): COc1c(O)cc2oc3cc4c(c(O)c3c(=O)c2c1CC=C(C)C)C=CC(C)(C)O4 [9-hydroxycalabaxanthone]

Structure (SMILES): COC(=O)[C@@H](N)CCCNC(N)=N[N+](=O)[O-] [L-NAME, reference compound]
inhibition at 200 µM [1]: 30%

intracellular xanthone, THP-1 (THP-1 cells): 66 ± 2 pmol/dish
Structure (SMILES): COc1c(O)cc2oc3cc(O)c(CC=C(C)C)c(O)c3c(=O)c2c1CCC(C)(C)O [garcinone D]
